The subject of experiment [1] is Nucleic Acid. Briefly: Ratio for human acute promyelocytic leukemia cells(HL-60) cell growth inhibition and [3H]TdR incorporation into DNA in HL-60 cells. In kind it is functional, cell-based.
For a further experiment, the system named is L1210. Briefly: Inhibitory activity against murine L1210 leukemic cell growth. In kind it is functional. The conditions noted are these: Mus musculus, read-out: ID50 (the source's name).
Experiment [2] concerns Nucleic Acid. Nature of the experiment: Inhibitory activity against [3H]TdR incorporation into DNA in HL-60 cells during the initial 30-min period. The format is functional, cell-based. The conditions noted are these: Homo sapiens. Put shortly:
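HL-60 cells (2.5 × 10^6/mL) preincubated 15 min with compound at four to six concentrations in 0.2% DMSO, then pulsed with [3H-methyl]TdR (1 μCi, 0.15 nmol/mL) for 30 min; radioactivity in isolated DNA fraction counted; compound-free DMSO control as reference.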

The next experiment deals with HL-60. Briefly: Inhibitory activity against human acute promyelocytic leukemia cells(HL-60) cell growth on 72 hr of exposure of the compound. In kind it is functional. As to conditions: HL-60, 72 h, read-out: ID50 (the source's name).

Where only a bound is given, the exact number is not on record here.

Drawing on ChEMBL document CHEMBL1124531, “Intercalating agents with covalent bond forming capability. A novel type of potential anticancer agents. 2. Derivatives of chrysophanol and emodin” (1989), this text covers Ratio, IC50 and ID50 for 34 molecules.

`O=C1c2cccc(O)c2C(=O)c2c(O)cc(CNCCO)cc21`: in the experiment with Nucleic Acid [1], the Ratio is 17.4. Further, in the experiment with L1210, the IC50 was found to be 0.16 µM. Further, in the experiment with Nucleic Acid [2], the ID50 came out at 15 µM.
As to `COc1cc(O)c2c(c1)C(=O)c1cc(CN(CCCl)CCCl)cc(O)c1C2=O`, the IC50 in the experiment on HL-60 worked out at 0.61 µM. Besides, the Ratio in the experiment on Nucleic Acid [1] amounted to 19.7. Further, the ID50 in the experiment with Nucleic Acid [2] amounted to 12 µM.
Turning to `O=C1c2cccc(O)c2C(=O)c2c(O)cc(CN(CCO)CCO)cc21`, the IC50 with HL-60 came out at 3.3 µM; with L1210, 5.9 µM. In the experiment on Nucleic Acid [1], the Ratio came out at 4.2. This molecule came in with an ID50 with Nucleic Acid [2] of 14 µM.
As for `COc1cccc2c1C(=O)c1c(OC)cc(C)cc1C2=O`, in the experiment on Nucleic Acid [1], the Ratio was determined as 1.9. Besides, the IC50 in the experiment on L1210 came to 28 µM. Also, in the experiment on Nucleic Acid [2], the ID50 is 19 µM.
For `O=C1c2cccc(O)c2C(=O)c2c(O)cc(C(Br)Br)cc21`, the IC50 was determined as 2.5 µM in the experiment on HL-60 and 0.44 µM in the experiment with L1210. Further, the Ratio with Nucleic Acid [1] is 15.6. The molecule also yielded an ID50 in the experiment on Nucleic Acid [2] of 39 µM.
Take `CNC(=O)OCCN(CCOC(=O)NC)Cc1cc(OC)c2c(c1)C(=O)c1cccc(O)c1C2=O`: the IC50 in the experiment on HL-60 was found to be 12 µM; in the experiment on L1210, 89 µM. In addition, the Ratio in the experiment with Nucleic Acid [1] is 1. The ID50 with Nucleic Acid [2] turned out to be 12 µM.
As for `COc1cc(OC)c2c(c1)C(=O)c1cc(CNCCO)cc(OC)c1C2=O`, the IC50 with HL-60 is 110 µM; with L1210, 17 µM. Besides, the Ratio in the experiment with Nucleic Acid [1] worked out at 0.24. In the experiment on Nucleic Acid [2], this molecule registered an ID50 of 26 µM.
For `CCCCNCc1cc(O)c2c(c1)C(=O)c1cccc(O)c1C2=O`, the IC50 with HL-60 turned out to be 4.1 µM; in the experiment with L1210, 4.6 µM. The Ratio in the experiment on Nucleic Acid [1] is 6.1. The molecule also registered an ID50 with Nucleic Acid [2] of 25 µM.
Consider `CN(C)Cc1cc(O)c2c(c1)C(=O)c1cccc(O)c1C2=O`, for which the IC50 came to 2.7 µM with HL-60 and 2.2 µM with L1210. In the experiment on Nucleic Acid [1], the Ratio turned out to be 3.3. Moreover, in the experiment on Nucleic Acid [2], the ID50 stood at 9.3 µM.
On to `COc1cc(CBr)cc2c1C(=O)c1c(O)cccc1C2=O`, for which the IC50 was found to be 7.1 µM with HL-60 and 8.8 µM in the experiment on L1210. Further, in the experiment with Nucleic Acid [1], the Ratio was found to be 1.7. The ID50 in the experiment on Nucleic Acid [2] worked out at 12 µM.
For `O=C1c2cccc(O)c2C(=O)c2c(O)cc(CN3CCCC3)cc21` the same measures were 2.1 µM, 1.6 µM, 4.8 and 10 µM.
Consider `NCc1cc(O)c2c(c1)C(=O)c1cccc(O)c1C2=O`, for which the IC50 in the experiment on HL-60 came to 11 µM; in the experiment on L1210, 8.5 µM. In addition, in the experiment with Nucleic Acid [1], the Ratio came to 2.3. Moreover, in the experiment on Nucleic Acid [2], the ID50 turned out to be 25 µM.
In the case of `COc1cc(O)c2c(c1)C(=O)c1cc(C(Br)Br)cc(O)c1C2=O`, the IC50 in the experiment with HL-60 turned out to be 0.19 µM; in the experiment with L1210, 0.001 µM. The Ratio in the experiment on Nucleic Acid [1] came to 579. For the same molecule, the ID50 in the experiment on Nucleic Acid [2] worked out at 110 µM.
Consider `COc1cc(O)c2c(c1)C(=O)c1cc(CN(CCO)CCO)cc(OC)c1C2=O`, for which the IC50 in the experiment with HL-60 is greater than 500 µM; in the experiment with L1210 it was 8.8 µM. The Ratio in the experiment with Nucleic Acid [1] is 0.02. The ID50 in the experiment with Nucleic Acid [2] was 9.6 µM.
For `CC(C)NC(=O)OCCN(CCOC(=O)NC(C)C)Cc1cc(O)c2c(c1)C(=O)c1cccc(O)c1C2=O` the same measures were 27 µM, 27 µM, 0.63 and 17 µM.
For `CCN(CC)Cc1cc(OC)c2c(c1)C(=O)c1cccc(OC)c1C2=O` the same measures were 30 µM, 130 µM, 6.3 and 19 µM.
For `CCN(CC)Cc1cc(OC)c2c(c1)C(=O)c1cc(OC)cc(O)c1C2=O`, the values for the IC50 in the experiment on HL-60 and with L1210 were 6.7 µM and 6.9 µM, respectively. Further, the Ratio in the experiment on Nucleic Acid [1] was 26.9. The molecule also registered an ID50 with Nucleic Acid [2] of 180 µM.
Taken in the same sequence, the figures for `COc1cc(O)c2c(c1)C(=O)c1cc(CBr)cc(OC)c1C2=O` were 1.7 µM, 0.068 µM, 41 and 70 µM.
Taken in the same sequence, the figures for `COc1cccc2c1C(=O)c1c(OC)cc(CNCCO)cc1C2=O` were 55 µM, 140 µM, 0.84 and 46 µM.
For `COc1cccc2c1C(=O)c1c(OC)cc(CBr)cc1C2=O` the same measures were 4.4 µM, 9.2 µM, 2.5 and 11 µM.
In the case of `O=C1c2cccc(O)c2C(=O)c2c(O)cc(CNCCCO)cc21`, the IC50 in the experiment on HL-60 is 3.2 µM; in the experiment with L1210 it was 0.67 µM. In the experiment on Nucleic Acid [1], the Ratio is 5. In addition, the ID50 with Nucleic Acid [2] is 16 µM.
Taken in the same sequence, the figures for `COc1cc(O)c2c(c1)C(=O)c1cc(CN(CCCl)CCCl)cc(OC)c1C2=O` were 0.52 µM, 3.3 µM, 10.4 and 5.4 µM.
Consider `COc1cccc2c1C(=O)c1c(OC)cc(CN(CCO)CCO)cc1C2=O`, for which the IC50 is 490 µM with HL-60 and greater than 50 µM in the experiment with L1210. The Ratio in the experiment with Nucleic Acid [1] was determined as 0.03. This molecule also returned an ID50 with Nucleic Acid [2] of 14 µM.
For `CCN(CC)Cc1cc(O)c2c(c1)C(=O)c1cc(OC)cc(O)c1C2=O` the same measures were 3.4 µM, 1.2 µM, 10.3 and 35 µM.
As to `COc1cc(OC)c2c(c1)C(=O)c1cc(C(Br)Br)cc(OC)c1C2=O`, the IC50 with HL-60 stood at 6 µM; in the experiment on L1210, 41 µM. The Ratio in the experiment on Nucleic Acid [1] worked out at 9.7. The ID50 in the experiment with Nucleic Acid [2] came to 58 µM.
For `COc1cc(O)c2c(c1)C(=O)c1cc(C(Br)Br)cc(OC)c1C2=O` the same measures were 0.097 µM, 0.001 µM, 237 and 23 µM.
Taken in the same sequence, the figures for `COc1cc(OC)c2c(c1)C(=O)c1cc(CBr)cc(OC)c1C2=O` were 84 µM, 0.68 µM, 0.14 and 12 µM.
Taken in the same sequence, the figures for `COc1cc(OC)c2c(c1)C(=O)c1cc(C)cc(OC)c1C2=O` were 49 µM, 100 µM, 0.43 and 21 µM.
Take `O=C1c2cccc(O)c2C(=O)c2c(O)cc(CBr)cc21`: the IC50 in the experiment with HL-60 is 7.1 µM; with L1210, 8.6 µM. Moreover, the Ratio in the experiment on Nucleic Acid [1] worked out at 2.3. In the experiment on Nucleic Acid [2], this molecule came in with an ID50 of 16 µM.
For the molecule `CCN(CC)Cc1cc(O)c2c(c1)C(=O)c1cccc(O)c1C2=O`, the IC50 in the experiment with HL-60 was 1.8 µM; in the experiment with L1210, 2.8 µM. Also, the Ratio in the experiment on Nucleic Acid [1] worked out at 7.8. The same molecule registered an ID50 with Nucleic Acid [2] of 14 µM.
Turning to `O=C1c2cccc(O)c2C(=O)c2c(O)cc(Cn3ccnc3)cc21`, the IC50 was 4.8 µM with HL-60 and 7.4 µM in the experiment with L1210. Besides, in the experiment with Nucleic Acid [1], the Ratio was 9. The same molecule returned an ID50 in the experiment with Nucleic Acid [2] of 43 µM.
`COc1cc(OC)c2c(c1)C(=O)c1cc(CNCCCl)cc(OC)c1C2=O`: the IC50 with HL-60 came to 5.8 µM; in the experiment on L1210 it was 32 µM. In the experiment with Nucleic Acid [1], the Ratio is 3.1. This molecule also displayed an ID50 in the experiment with Nucleic Acid [2] of 18 µM.
With `COc1cc(CN(CCCl)CCCl)cc2c1C(=O)c1c(O)cccc1C2=O`, the IC50 with HL-60 is 0.39 µM. For the same molecule, in the experiment on Nucleic Acid [1], the Ratio was 38.5. The ID50 in the experiment with Nucleic Acid [2] came to 15 µM.
Take `O=C1c2cccc(O)c2C(=O)c2c(O)cc(CN(CCCl)CCCl)cc21`: in the experiment on HL-60, the IC50 was found to be 0.18 µM. In addition, the Ratio in the experiment with Nucleic Acid [1] worked out at 383. Further, the ID50 in the experiment with Nucleic Acid [2] stood at 69 µM.
